In ChEMBL document CHEMBL3808372, “Identification of quinones as novel PIM1 kinase inhibitors” (Bioorg Med Chem Lett, 2016):

Key:
Design in all cases: scale not given: the % may be the effect or the level left
[1] = target: Casein kinase I isoform gamma-2 (Homo sapiens) (UniProt P78368); assay: Inhibition of full length human CSNK1G2 expressed in bacterial system assessed as enzyme activity at 10 uM by KINOMEScan assay
In short: (§1)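 Commercial KINOMEscan binding panel of 100 kinases, test compound at 10 μM. Results are primary-screen binding interactions expressed as % Ctrl = (test compound signal − positive control signal)/(negative control signal − positive control signal) × 100. Lower % Ctrl means stronger binding.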

[2] = target: Mitogen-activated protein kinase 3 (Homo sapiens) (UniProt P27361); assay: Inhibition of full length human ERK1 expressed in bacterial system assessed as enzyme activity at 10 uM by KINOMEScan assay; in short: as §1
[3] = target: Platelet-derived growth factor receptor beta (Homo sapiens) (UniProt P09619); assay: Inhibition of human PDGFRB (582 to 1009 amino acid residues) expressed in bacterial system assessed as enzyme activity at 10 uM by KINOMEScan assay; in short: as §1
[4] = target: Serine/threonine-protein kinase PLK4 (Homo sapiens) (UniProt O00444); assay: Inhibition of human PLK4 (1 to 273 amino acid residues) assessed as enzyme activity at 10 uM by KINOMEScan assay
In short: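 Single-concentration competition binding screen (KINOMEscan) across a 100-kinase panel at 10 μM. Primary binding read-out is reported as % of control: (test signal − positive-control signal)/(negative-control signal − positive-control signal) × 100. Lower values indicate stronger binding.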

[5] = target: ALK tyrosine kinase receptor (Homo sapiens) (UniProt Q9UM73); assay: Inhibition of human ALK (1088 to 1409 amino acid residues) assessed as enzyme activity at 10 uM by KINOMEScan assay; in short: as §1
Chain of ALK tyrosine kinase receptor (Homo sapiens) (Q9UM73 19-1620 limits assumed): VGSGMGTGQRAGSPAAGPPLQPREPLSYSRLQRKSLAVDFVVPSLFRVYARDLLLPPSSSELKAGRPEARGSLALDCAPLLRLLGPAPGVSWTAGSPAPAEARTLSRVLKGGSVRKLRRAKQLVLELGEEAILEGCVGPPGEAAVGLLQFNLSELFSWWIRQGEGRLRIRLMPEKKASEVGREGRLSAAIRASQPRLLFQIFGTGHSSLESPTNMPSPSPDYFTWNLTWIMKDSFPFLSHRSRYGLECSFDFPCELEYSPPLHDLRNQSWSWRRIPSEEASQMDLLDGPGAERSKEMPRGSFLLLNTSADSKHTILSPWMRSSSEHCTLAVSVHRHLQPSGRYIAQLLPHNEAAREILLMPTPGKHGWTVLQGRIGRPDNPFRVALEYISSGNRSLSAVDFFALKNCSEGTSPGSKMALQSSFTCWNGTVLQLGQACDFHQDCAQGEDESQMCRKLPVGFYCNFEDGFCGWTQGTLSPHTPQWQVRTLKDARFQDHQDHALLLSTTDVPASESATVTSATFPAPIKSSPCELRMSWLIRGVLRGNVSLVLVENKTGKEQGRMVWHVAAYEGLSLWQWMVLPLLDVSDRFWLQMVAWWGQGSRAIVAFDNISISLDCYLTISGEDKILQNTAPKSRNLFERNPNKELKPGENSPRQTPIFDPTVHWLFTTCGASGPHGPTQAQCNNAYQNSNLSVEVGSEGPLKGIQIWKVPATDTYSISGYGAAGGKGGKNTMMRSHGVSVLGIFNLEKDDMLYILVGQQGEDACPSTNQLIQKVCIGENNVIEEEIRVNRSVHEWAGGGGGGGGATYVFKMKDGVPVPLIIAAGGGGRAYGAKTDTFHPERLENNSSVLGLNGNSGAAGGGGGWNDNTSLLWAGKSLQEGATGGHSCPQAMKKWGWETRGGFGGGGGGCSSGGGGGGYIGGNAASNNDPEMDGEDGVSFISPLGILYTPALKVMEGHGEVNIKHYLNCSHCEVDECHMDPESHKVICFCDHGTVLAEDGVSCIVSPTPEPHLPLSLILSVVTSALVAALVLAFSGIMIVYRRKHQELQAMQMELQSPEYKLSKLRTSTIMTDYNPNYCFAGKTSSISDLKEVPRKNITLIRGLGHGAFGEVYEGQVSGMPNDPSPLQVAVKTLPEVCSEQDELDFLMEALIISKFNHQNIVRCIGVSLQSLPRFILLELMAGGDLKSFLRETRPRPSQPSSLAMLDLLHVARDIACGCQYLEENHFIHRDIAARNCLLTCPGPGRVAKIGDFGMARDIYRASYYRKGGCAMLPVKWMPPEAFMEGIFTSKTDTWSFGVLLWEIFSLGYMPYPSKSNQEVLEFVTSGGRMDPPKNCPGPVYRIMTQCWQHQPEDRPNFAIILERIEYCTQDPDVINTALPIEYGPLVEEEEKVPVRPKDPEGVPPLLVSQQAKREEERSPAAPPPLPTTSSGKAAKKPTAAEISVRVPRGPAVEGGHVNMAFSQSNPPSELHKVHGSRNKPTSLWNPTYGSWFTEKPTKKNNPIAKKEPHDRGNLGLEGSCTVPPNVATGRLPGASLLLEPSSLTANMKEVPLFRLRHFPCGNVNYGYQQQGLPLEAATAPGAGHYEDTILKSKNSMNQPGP

Chain of Mitogen-activated protein kinase 3 (Homo sapiens) (P27361 whole entry, the tested form may be a part): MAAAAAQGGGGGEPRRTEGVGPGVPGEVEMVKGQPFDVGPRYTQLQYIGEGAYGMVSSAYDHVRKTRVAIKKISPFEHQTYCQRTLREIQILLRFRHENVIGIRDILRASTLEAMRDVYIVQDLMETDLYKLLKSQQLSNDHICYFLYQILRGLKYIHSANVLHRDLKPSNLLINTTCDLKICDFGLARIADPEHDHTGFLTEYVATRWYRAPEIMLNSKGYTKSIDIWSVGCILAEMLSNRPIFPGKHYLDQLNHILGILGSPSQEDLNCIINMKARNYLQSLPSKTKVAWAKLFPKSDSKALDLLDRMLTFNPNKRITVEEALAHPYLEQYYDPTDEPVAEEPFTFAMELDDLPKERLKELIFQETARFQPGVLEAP
Chain of Casein kinase I isoform gamma-2 (Homo sapiens) (P78368 whole entry, looked up, canonical isoform): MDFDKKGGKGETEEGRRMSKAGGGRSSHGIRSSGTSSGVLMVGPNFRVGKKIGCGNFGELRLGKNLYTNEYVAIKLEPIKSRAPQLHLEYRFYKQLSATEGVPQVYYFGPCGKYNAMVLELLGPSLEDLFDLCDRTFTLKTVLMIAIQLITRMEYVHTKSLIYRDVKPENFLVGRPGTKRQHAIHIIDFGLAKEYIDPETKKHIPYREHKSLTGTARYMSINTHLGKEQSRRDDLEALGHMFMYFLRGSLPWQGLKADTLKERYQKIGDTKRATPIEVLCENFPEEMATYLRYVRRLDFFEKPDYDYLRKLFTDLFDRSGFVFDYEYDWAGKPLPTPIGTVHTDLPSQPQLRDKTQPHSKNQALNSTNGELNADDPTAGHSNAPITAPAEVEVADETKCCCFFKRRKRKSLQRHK
Chain of Platelet-derived growth factor receptor beta (Homo sapiens) (P09619 whole entry, the tested form may be a part): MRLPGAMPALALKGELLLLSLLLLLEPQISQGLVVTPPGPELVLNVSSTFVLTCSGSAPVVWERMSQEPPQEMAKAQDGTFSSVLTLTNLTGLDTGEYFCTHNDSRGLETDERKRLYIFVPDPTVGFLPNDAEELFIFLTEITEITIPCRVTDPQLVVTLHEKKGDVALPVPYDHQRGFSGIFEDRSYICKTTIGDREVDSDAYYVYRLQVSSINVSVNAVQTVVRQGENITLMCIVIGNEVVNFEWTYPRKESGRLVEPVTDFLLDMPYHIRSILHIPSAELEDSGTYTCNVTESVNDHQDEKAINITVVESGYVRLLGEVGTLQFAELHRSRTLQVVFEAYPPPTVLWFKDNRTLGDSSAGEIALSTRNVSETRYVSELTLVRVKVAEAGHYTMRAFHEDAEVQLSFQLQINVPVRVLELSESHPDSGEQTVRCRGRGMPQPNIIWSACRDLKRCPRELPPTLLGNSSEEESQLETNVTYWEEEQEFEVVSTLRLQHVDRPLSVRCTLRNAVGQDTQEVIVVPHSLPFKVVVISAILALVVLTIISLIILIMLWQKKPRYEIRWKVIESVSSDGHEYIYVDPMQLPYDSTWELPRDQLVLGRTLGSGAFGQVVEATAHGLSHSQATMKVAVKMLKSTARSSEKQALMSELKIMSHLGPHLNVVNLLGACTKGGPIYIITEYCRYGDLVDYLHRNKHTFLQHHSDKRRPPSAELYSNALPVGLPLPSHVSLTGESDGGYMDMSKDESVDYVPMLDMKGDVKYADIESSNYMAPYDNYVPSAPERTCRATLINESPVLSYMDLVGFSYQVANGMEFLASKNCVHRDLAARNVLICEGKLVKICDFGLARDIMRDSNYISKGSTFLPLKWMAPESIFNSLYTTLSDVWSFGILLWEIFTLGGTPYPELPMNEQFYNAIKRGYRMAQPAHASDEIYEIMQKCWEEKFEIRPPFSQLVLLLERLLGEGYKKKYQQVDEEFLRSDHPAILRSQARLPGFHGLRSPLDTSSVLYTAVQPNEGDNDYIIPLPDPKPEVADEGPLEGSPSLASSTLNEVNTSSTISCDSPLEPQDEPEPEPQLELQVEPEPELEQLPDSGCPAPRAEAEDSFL
Chain of Serine/threonine-protein kinase PLK4 (Homo sapiens) (O00444 whole entry, the tested form may be a part): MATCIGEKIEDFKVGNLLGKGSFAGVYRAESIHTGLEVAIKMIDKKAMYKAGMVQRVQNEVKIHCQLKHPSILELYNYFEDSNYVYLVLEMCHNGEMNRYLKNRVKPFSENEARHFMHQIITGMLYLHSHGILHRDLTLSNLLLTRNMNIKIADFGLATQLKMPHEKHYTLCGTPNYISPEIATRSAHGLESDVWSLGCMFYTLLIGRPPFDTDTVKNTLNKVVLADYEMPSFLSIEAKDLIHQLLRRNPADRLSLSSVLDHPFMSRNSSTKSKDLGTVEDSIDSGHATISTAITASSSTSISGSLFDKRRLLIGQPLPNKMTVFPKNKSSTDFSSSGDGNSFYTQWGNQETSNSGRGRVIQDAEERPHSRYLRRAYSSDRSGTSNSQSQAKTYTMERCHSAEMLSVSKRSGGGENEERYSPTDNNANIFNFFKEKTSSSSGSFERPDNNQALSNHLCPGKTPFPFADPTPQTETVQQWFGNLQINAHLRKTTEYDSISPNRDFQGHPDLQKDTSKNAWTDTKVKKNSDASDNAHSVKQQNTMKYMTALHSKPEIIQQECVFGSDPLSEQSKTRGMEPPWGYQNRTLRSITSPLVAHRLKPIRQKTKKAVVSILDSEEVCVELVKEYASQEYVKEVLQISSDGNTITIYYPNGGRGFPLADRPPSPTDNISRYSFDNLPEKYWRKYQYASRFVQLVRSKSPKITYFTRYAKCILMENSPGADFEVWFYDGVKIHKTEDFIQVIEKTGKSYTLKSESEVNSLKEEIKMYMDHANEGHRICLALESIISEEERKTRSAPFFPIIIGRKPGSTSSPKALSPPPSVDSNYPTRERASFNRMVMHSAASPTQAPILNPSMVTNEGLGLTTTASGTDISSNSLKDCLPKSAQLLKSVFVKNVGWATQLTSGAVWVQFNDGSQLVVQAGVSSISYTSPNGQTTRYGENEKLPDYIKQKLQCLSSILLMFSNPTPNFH

O=C1C2=C(C(=O)c3c(O)ccc(O)c31)[C@@H](O)[C@@H](O)[C@@H](O)C2 showed an Activity [1] of 100%, an Activity [2] of 100% and an Activity [3] of 100%. It also gave an Activity [4] of 89% and an Activity [5] of 100%.
